From ChEMBL document CHEMBL1828624, “Synthesis and antioxidant activity of oxazolyl/thiazolylsulfonylmethyl pyrazoles and isoxazoles” (Eur J Med Chem, 2011)
Values after ≈ are worked out from the molar mass of the structure shown. Active and inactive are the calls of the source. The calls are words filed in the database; no cut-off is given here.

Tests used:
Type in all cases: functional
[1] = system: Radical scavenging activity; experiment: Antioxidant activity assessed as DPPH free radical scavenging activity at 50 ug/ml after 30 mins by spectrophotometric analysis relative to control
Method in brief: (§1)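 Compounds in methanol at […] were mixed with 0.004% (w/v) methanolic DPPH. After 30 min at room temperature, absorbance was read at 517 nm against a blank. Percent inhibition was calculated from control (all reagents minus compound) and sample absorbances. Run in triplicate.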

[2] = system: Radical scavenging activity; experiment: Antioxidant activity assessed as DPPH free radical scavenging activity at 75 ug/ml after 30 mins by spectrophotometric analysis relative to control; method in brief: as §1
[3] = system: Radical scavenging activity; experiment: Antioxidant activity assessed as DPPH free radical scavenging activity at 100 ug/ml after 30 mins by spectrophotometric analysis relative to control; method in brief: as §1
[4] = system: Radical scavenging activity; experiment: Antioxidant activity assessed as DPPH free radical scavenging activity after 30 mins by spectrophotometric analysis; method in brief: as §1
[5] = Antioxidant activity assessed as nitric oxide scavenging activity at 50 ug/ml after 150 mins by Griess method relative to control
Method in brief: (§2)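 NO was generated from sodium nitroprusside (10 mM) in phosphate buffer saline (0.2 M, pH 7.4). Compounds were added at […] and incubated 150 min at 25 °C. Percent scavenging was calculated from control (all reagents minus compound) and sample absorbances. Run in triplicate.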

[6] = Antioxidant activity assessed as nitric oxide scavenging activity at 75 ug/ml after 150 mins by Griess method relative to control; method in brief: as §2
[7] = Antioxidant activity assessed as nitric oxide scavenging activity at 100 ug/ml after 150 mins by Griess method relative to control; method in brief: as §2
[8] = Antioxidant activity assessed as hydrogen peroxide scavenging activity at 50 ug/ml relative to control
[9] = Antioxidant activity assessed as hydrogen peroxide scavenging activity at 75 ug/ml relative to control
[10] = Antioxidant activity assessed as hydrogen peroxide scavenging activity at 100 ug/ml relative to control

## O=S(=O)(CC1=NCCS1)C1C(c2ccccc2)=NN(c2ccccc2)C1c1ccccc1 (stereo not given)
[1]
  inhibition: inactive
[2]
  inhibition: inactive
[3]
  inhibition: inactive
[4]
  IC50: Not Active
[5]
  Activity: inactive
[6]
  Activity: inactive
[7]
  Activity: inactive
[8]
  Activity: inactive
[9]
  Activity: inactive
[10]
  Activity: inactive

## COc1ccc(C2=NOC(c3ccc(C)cc3)C2S(=O)(=O)CC2=NCCS2)cc1 (stereo not given)
[1]
  inhibition: 46.8%
[2]
  inhibition: 50.6%
[3]
  inhibition: 58.6%
[4]
  IC50: 85.38 µg/mL (≈ 198 µM)
[5]
  Activity: 48.6%
[6]
  Activity: 54.1%
[7]
  Activity: 59.6%
[8]
  Activity: 47.5%
[9]
  Activity: 49.7%
[10]
  Activity: 52.6%

## O=S(=O)(CC1=NCCO1)c1c(-c2ccccc2)noc1-c1ccccc1
[1]
  inhibition: 61.6%
[2]
  inhibition: 65.8%
[3]
  inhibition: 72%
[4]
  IC50: 69.47 µg/mL (≈ 189 µM)
[5]
  Activity: 56.7%
[6]
  Activity: 57.3%
[7]
  Activity: 62.1%
[8]
  Activity: 57.2%
[9]
  Activity: 58.1%
[10]
  Activity: 60.1%

## O=S(=O)(CC1=NCCS1)c1c(-c2ccccc2)nn(-c2ccccc2)c1-c1ccccc1
[1]
  inhibition: inactive
[2]
  inhibition: inactive
[3]
  inhibition: inactive
[4]
  IC50: Not Active
[5]
  Activity: inactive
[6]
  Activity: inactive
[7]
  Activity: inactive
[8]
  Activity: inactive
[9]
  Activity: inactive
[10]
  Activity: inactive

## O=S(=O)(CC1=NCCO1)C1C(c2ccc(Cl)cc2)=NOC1c1ccc(Cl)cc1 (stereo not given)
[1]
  inhibition: inactive
[2]
  inhibition: inactive
[3]
  inhibition: inactive
[4]
  IC50: Not Active
[5]
  Activity: inactive
[6]
  Activity: inactive
[7]
  Activity: inactive
[8]
  Activity: inactive
[9]
  Activity: inactive
[10]
  Activity: inactive

## O=S(=O)(CC1=NCCO1)c1c(-c2ccccc2)nn(-c2ccccc2)c1-c1ccccc1
[1]
  inhibition: 51.9%
[2]
  inhibition: 56.6%
[3]
  inhibition: 60.6%
[4]
  IC50: 82.48 µg/mL (≈ 186 µM)
[5]
  Activity: 54.5%
[6]
  Activity: 59%
[7]
  Activity: 63.5%
[8]
  Activity: 55.6%
[9]
  Activity: 57.2%
[10]
  Activity: 59.1%

## Cc1ccc(-c2c[nH]nc2S(=O)(=O)CC2=NCCS2)cc1
[1]
  inhibition: inactive
[2]
  inhibition: inactive
[3]
  inhibition: inactive
[4]
  IC50: Not Active
[5]
  Activity: inactive
[6]
  Activity: inactive
[7]
  Activity: inactive
[8]
  Activity: inactive
[9]
  Activity: inactive
[10]
  Activity: inactive

## O=S(=O)(CC1=NCCS1)C1=NNCC1c1ccc(Cl)cc1 (stereo not given)
[1]
  inhibition: inactive
[2]
  inhibition: inactive
[3]
  inhibition: inactive
[4]
  IC50: Not Active
[5]
  Activity: inactive
[6]
  Activity: inactive
[7]
  Activity: inactive
[8]
  Activity: inactive
[9]
  Activity: inactive
[10]
  Activity: inactive

## COc1ccc(C2=NN(c3ccccc3)C(c3ccc(C)cc3)C2S(=O)(=O)CC2=NCCS2)cc1 (stereo not given)
[1]
  inhibition: 37.5%
[2]
  inhibition: 45.8%
[3]
  inhibition: 51.5%
[4]
  IC50: 97.04 µg/mL (≈ 192 µM)
[5]
  Activity: 39.4%
[6]
  Activity: 44.9%
[7]
  Activity: 50.7%
[8]
  Activity: 42.6%
[9]
  Activity: 43.9%
[10]
  Activity: 47.9%

## COc1ccc(C2=NN(c3ccccc3)C(c3ccc(C)cc3)C2S(=O)(=O)CC2=NCCO2)cc1 (stereo not given)
[1]
  inhibition: 64.4%
[2]
  inhibition: 70.2%
[3]
  inhibition: 73.8%
[4]
  IC50: 67.74 µg/mL (≈ 138 µM)
[5]
  Activity: 59.1%
[6]
  Activity: 64.9%
[7]
  Activity: 70.5%
[8]
  Activity: 62.5%
[9]
  Activity: 64.3%
[10]
  Activity: 67.7%

## O=C1O[C@H]([C@@H](O)CO)C(O)=C1O [ASCORBIC ACID]
[1]
  inhibition: 77.2%
[2]
  inhibition: 81%
[3]
  inhibition: 83.8%
[4]
  IC50: 59.65 µg/mL (≈ 339 µM)
[5]
  Activity: 78.2%
[6]
  Activity: 81.5%
[7]
  Activity: 82.8%
[8]
  Activity: 77.7%
[9]
  Activity: 79.3%
[10]
  Activity: 83.2%

## O=S(=O)(CC1=NCCO1)C1C(c2ccc(Cl)cc2)=NN(c2ccccc2)C1c1ccc(Cl)cc1 (stereo not given)
[1]
  inhibition: inactive
[2]
  inhibition: inactive
[3]
  inhibition: inactive
[4]
  IC50: Not Active
[5]
  Activity: inactive
[6]
  Activity: inactive
[7]
  Activity: inactive
[8]
  Activity: inactive
[9]
  Activity: inactive
[10]
  Activity: inactive

## Cc1ccc(-c2c[nH]nc2S(=O)(=O)CC2=NCCO2)cc1
[1]
  inhibition: 59.8%
[2]
  inhibition: 63.7%
[3]
  inhibition: 69%
[4]
  IC50: 72.51 µg/mL (≈ 237 µM)
[5]
  Activity: 59.4%
[6]
  Activity: 63.5%
[7]
  Activity: 65.2%
[8]
  Activity: 60.7%
[9]
  Activity: 62%
[10]
  Activity: 65.5%

## O=S(=O)(CC1=NCCO1)C1=NNCC1c1ccc(Cl)cc1 (stereo not given)
[1]
  inhibition: inactive
[2]
  inhibition: inactive
[3]
  inhibition: inactive
[4]
  IC50: Not Active
[5]
  Activity: inactive
[6]
  Activity: inactive
[7]
  Activity: inactive
[8]
  Activity: inactive
[9]
  Activity: inactive
[10]
  Activity: inactive

## COc1ccc(-c2nn(-c3ccccc3)c(-c3ccc(C)cc3)c2S(=O)(=O)CC2=NCCS2)cc1
[1]
  inhibition: inactive
[2]
  inhibition: inactive
[3]
  inhibition: inactive
[4]
  IC50: Not Active
[5]
  Activity: inactive
[6]
  Activity: inactive
[7]
  Activity: inactive
[8]
  Activity: inactive
[9]
  Activity: inactive
[10]
  Activity: inactive

## O=S(=O)(CC1=NCCO1)c1n[nH]cc1-c1ccc(Cl)cc1
[1]
  inhibition: inactive
[2]
  inhibition: inactive
[3]
  inhibition: inactive
[4]
  IC50: Not Active
[5]
  Activity: inactive
[6]
  Activity: inactive
[7]
  Activity: inactive
[8]
  Activity: inactive
[9]
  Activity: inactive
[10]
  Activity: inactive

## O=S(=O)(CC1=NCCS1)c1n[nH]cc1-c1ccccc1
[1]
  inhibition: inactive
[2]
  inhibition: inactive
[3]
  inhibition: inactive
[4]
  IC50: Not Active
[5]
  Activity: inactive
[6]
  Activity: inactive
[7]
  Activity: inactive
[8]
  Activity: inactive
[9]
  Activity: inactive
[10]
  Activity: inactive

## Cc1ccc(C2CNN=C2S(=O)(=O)CC2=NCCO2)cc1 (stereo not given)
[1]
  inhibition: 38.7%
[2]
  inhibition: 43.6%
[3]
  inhibition: 49.8%
[4]
  IC50: 100.44 µg/mL (≈ 327 µM)
[5]
  Activity: 45.9%
[6]
  Activity: 49.7%
[7]
  Activity: 51.4%
[8]
  Activity: 41.3%
[9]
  Activity: 42.1%
[10]
  Activity: 46.8%

## O=S(=O)(CC1=NCCO1)C1=NNCC1c1ccccc1 (stereo not given)
[1]
  inhibition: inactive
[2]
  inhibition: inactive
[3]
  inhibition: inactive
[4]
  IC50: Not Active
[5]
  Activity: inactive
[6]
  Activity: inactive
[7]
  Activity: inactive
[8]
  Activity: inactive
[9]
  Activity: inactive
[10]
  Activity: inactive

## O=S(=O)(CC1=NCCS1)C1C(c2ccc(Cl)cc2)=NN(c2ccccc2)C1c1ccc(Cl)cc1 (stereo not given)
[1]
  inhibition: inactive
[2]
  inhibition: inactive
[3]
  inhibition: inactive
[4]
  IC50: Not Active
[5]
  Activity: inactive
[6]
  Activity: inactive
[7]
  Activity: inactive
[8]
  Activity: inactive
[9]
  Activity: inactive
[10]
  Activity: inactive

## COc1ccc(-c2noc(-c3ccc(C)cc3)c2S(=O)(=O)CC2=NCCS2)cc1
[1]
  inhibition: inactive
[2]
  inhibition: inactive
[3]
  inhibition: inactive
[4]
  IC50: Not Active
[5]
  Activity: inactive
[6]
  Activity: inactive
[7]
  Activity: inactive
[8]
  Activity: inactive
[9]
  Activity: inactive
[10]
  Activity: inactive

## COc1ccc(-c2noc(-c3ccc(C)cc3)c2S(=O)(=O)CC2=NCCO2)cc1
[1]
  inhibition: 72.9%
[2]
  inhibition: 75.8%
[3]
  inhibition: 79.7%
[4]
  IC50: 62.76 µg/mL (≈ 152 µM)
[5]
  Activity: 68.8%
[6]
  Activity: 73%
[7]
  Activity: 76.2%
[8]
  Activity: 70%
[9]
  Activity: 72%
[10]
  Activity: 77.1%

## O=S(=O)(CC1=NCCS1)c1c(-c2ccc(Cl)cc2)nn(-c2ccccc2)c1-c1ccc(Cl)cc1
[1]
  inhibition: inactive
[2]
  inhibition: inactive
[3]
  inhibition: inactive
[4]
  IC50: Not Active
[5]
  Activity: inactive
[6]
  Activity: inactive
[7]
  Activity: inactive
[8]
  Activity: inactive
[9]
  Activity: inactive
[10]
  Activity: inactive

## O=S(=O)(CC1=NCCO1)c1n[nH]cc1-c1ccccc1
[1]
  inhibition: 50.1%
[2]
  inhibition: 54.3%
[3]
  inhibition: 60.8%
[4]
  IC50: 82.26 µg/mL (≈ 282 µM)
[5]
  Activity: 50.6%
[6]
  Activity: 54.7%
[7]
  Activity: 57.5%
[8]
  Activity: 53.3%
[9]
  Activity: 55.6%
[10]
  Activity: 58.5%
